ChEMBL document CHEMBL1152772, “Orally bioavailable antagonists of inhibitor of apoptosis proteins based on an azabicyclooctane scaffold” (J Med Chem, 2009)
Activity calls are given as the source filed them.

Experiments:
[1] = target: E3 ubiquitin-protein ligase XIAP (Homo sapiens, UniProt P98170); experiment: Binding affinity to XIAP-BIR3 domain by fluorescence polarization competitive assay
[2] = Binding affinity to MLXBIR3SG domain by fluorescence polarization competitive assay
MDA-MB-231 [3] = experiment: Cytotoxicity against human MDA-MB-231 cells assessed as cell viability after 3 to 4 days
HMEC [4] = experiment: Cytotoxicity against HMEC cells assessed as cell viability after 3 to 4 days; conditions: Homo sapiens
MDA-MB-231 [5] = experiment: Induction of apoptosis in human MDA-MB-231 cells assessed as caspase 3/7 activation after 3 to 24 hrs
BT-549 = experiment: Induction of apoptosis in human BT549 cells assessed as caspase 3/7 activation after 3 to 24 hrs
HMEC [6] = experiment: Induction of apoptosis in HMEC cells assessed as caspase 3/7 activation after 3 to 24 hrs; conditions: Homo sapiens
[7] = Cmax in mouse at 25 mg/kg, po; type: ADME, organism-based; parameters: dose 25 mg/kg, route oral; conditions: in vivo
[8] = AUC in mouse at 25 mg/kg, po; type: ADME, organism-based; parameters: dose 25 mg/kg, route oral; conditions: plasma
[9] = Half life in mouse at 25 mg/kg, po; type: ADME, organism-based; parameters: dose 25 mg/kg, route oral; conditions: in vivo
MDA-MB-231 [10] = experiment: Antitumor activity against human MDA-MB-231 cells xenografted in mouse assessed as increase in median time for tumor progression at 50 mg/kg/day, po; type: functional, organism-based
In short: (§1)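 Female 8-week-old C.B-17 SCID.bg mice inoculated subcutaneously in the upper right flank with 1 × 10⁷ GFP-expressing MDA-MB-231-X1.1 cells. Once-daily oral gavage of vehicle or compound at 50 (mg/kg)/day began at tumors of ~200 mm³ (~1.5 weeks after inoculation), n = 14 per group. Caliper tumor volume V = 0.5ab². Progression defined as a 6-fold volume increase from day 0; body weight monitored.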

Mus musculus = experiment: Toxicity in mouse bearing human MDA-MB-231 cells assessed as change in body weight at 50 mg/kg/day, po; type: organism-based; parameters: route oral; conditions: in vivo; in short: as §1
MDA-MB-231 [11] = experiment: Induction of cIAP1 degradation in human MDA-MB-231 cells after 1 hr by Western blot; type: functional, cell-based
In short: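 MDA-MB-231 cells treated 1 h with a range of compound concentrations. Western blot probed with goat anti-c-IAP1, with mouse monoclonal anti-β-tubulin as loading control.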

E3 ubiquitin-protein ligase XIAP, sequence (P98170 whole entry, the tested form may be a part): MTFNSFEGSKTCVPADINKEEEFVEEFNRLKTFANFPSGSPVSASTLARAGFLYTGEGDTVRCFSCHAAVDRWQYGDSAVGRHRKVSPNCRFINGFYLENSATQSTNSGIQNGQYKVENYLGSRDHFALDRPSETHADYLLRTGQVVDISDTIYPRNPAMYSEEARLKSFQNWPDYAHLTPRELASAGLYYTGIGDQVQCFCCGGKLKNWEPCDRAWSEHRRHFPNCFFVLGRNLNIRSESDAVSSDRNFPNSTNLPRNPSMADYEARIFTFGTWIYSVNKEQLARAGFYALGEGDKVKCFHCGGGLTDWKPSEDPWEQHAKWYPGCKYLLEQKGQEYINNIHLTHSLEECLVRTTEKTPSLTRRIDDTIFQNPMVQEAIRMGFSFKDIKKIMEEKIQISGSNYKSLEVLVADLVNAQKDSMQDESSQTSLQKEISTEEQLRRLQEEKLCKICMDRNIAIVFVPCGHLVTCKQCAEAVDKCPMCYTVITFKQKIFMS

Row | Ki [1] [nM] | Ki [2] [nM] | EC50 (MDA-MB-231 [5]) [nM] | EC50 (BT-549) [nM] | EC50 (HMEC [6]) [nM] | Structure (SMILES) | EC50 (MDA-MB-231 [3]) [nM] | EC50 (HMEC [4]) [nM] | other results
1 | 3000 | 290 | – | – | – | CN[C@@H](C)C(=O)N[C@H](C(=O)N1CCC[C@H]1CNC(=O)C(c1ccccc1)c1ccccc1)C(C)(C)C | – | – | –
2 | 1600 | 780 | – | – | – | CN[C@@H](C)C(=O)N[C@H](C(=O)N1CCC[C@H]1CNC(=O)c1cccc2ccccc12)C(C)(C)C | – | – | –
3 | – | – | 4450 | 4070 | > 10000 | CN[C@@H](C)C(=O)N[C@H](C(=O)N1CC[C@H]2CC[C@H](NC(=O)c3ccc(F)c4ccccc34)[C@H]21)C(C)(C)C | 10200 | > 10000 | –
4 | 190 | 63 | 1580 | 1450 | > 10000 | CN[C@@H](C)C(=O)N[C@H](C(=O)N1CC[C@H]2CC[C@H](NC(=O)c3ccc(C)c4ccccc34)[C@H]21)C(C)(C)C | 3120 | > 10000 | –
5 | – | – | 1320 | 190 | > 10000 | CN[C@@H](C)C(=O)N[C@H](C(=O)N1CC[C@H]2CC[C@H](NC(=O)c3ccc4ccccc4c3)[C@H]21)C(C)(C)C | 3290 | > 10000 | –
6 | – | – | 490 | 470 | > 10000 | CN[C@@H](C)C(=O)N[C@H](C(=O)N1CC[C@H]2CC[C@H](NC(=O)c3cccc4ccccc34)[C@H]21)C(C)(C)C | 980 | > 10000 | Cmax [7]: 3.6 µM; AUC [8]: 5 µM·h; half-life [9]: 1.3 h; Activity (MDA-MB-231 [10]): Active; Activity (Mus musculus): Non-toxic; Activity (MDA-MB-231 [11]): Active
7 | 1300 | 1500 | – | – | – | CN[C@@H](C)C(=O)N[C@H](C(=O)N1CC[C@H]2CC[C@H](NC(=O)C3COc4ccccc43)[C@H]21)C(C)(C)C (some centres undefined) | – | – | –
8 | 1500 | 1900 | – | – | – | CN[C@@H](C)C(=O)N[C@H](C(=O)N1CC[C@H]2CC[C@H](NC(=O)N3CCc4ccccc43)[C@H]21)C(C)(C)C | – | – | –
9 | 160 | 110 | – | – | – | CN[C@@H](C)C(=O)N[C@H](C(=O)N1CC[C@H]2CC[C@H](NC(=O)c3csc4ccccc34)[C@H]21)C(C)(C)C | – | – | –
10 | 1500 | 260 | – | – | – | CN[C@@H](C)C(=O)N[C@H](C(=O)N1CC[C@H]2CC[C@H](NC(=O)c3ccc4[nH]nnc4c3)[C@H]21)C(C)(C)C | – | – | –
11 | 1800 | 1300 | – | – | – | CN[C@@H](C)C(=O)N[C@H](C(=O)N1CC[C@H]2CC[C@H](NC(=O)c3ccc4c(c3)OCO4)[C@H]21)C(C)(C)C | – | – | –
12 | 110 | 110 | – | – | – | CN[C@@H](C)C(=O)N[C@H](C(=O)N1CC[C@H]2CC[C@H](NC(=O)c3c(OC)ccc4ccccc34)[C@H]21)C(C)(C)C | – | – | –
13 | 640 | 440 | – | – | – | CN[C@@H](C)C(=O)N[C@H](C(=O)N1CC[C@H]2CC[C@H](NC(=O)c3coc4ccccc34)[C@H]21)C(C)(C)C | – | – | –
14 | – | – | 3590 | 1810 | > 10000 | CN[C@@H](C)C(=O)N[C@H](C(=O)N1CC[C@H]2CC[C@H](NC(=O)C(c3ccccc3)c3ccccc3)[C@H]21)C(C)(C)C | 9640 | > 10000 | Cmax [7]: 5 µM; AUC [8]: 16 µM·h; half-life [9]: 1.5 h
